Assays:
[1] = biological target: Muscarinic acetylcholine receptor M3 (Cavia porcellus, UniProt Q8VH26); test: Antagonist activity at M3 receptor in Dunkin-Hartley guinea pig trachea assessed as inhibition of methacholine-induced airway smooth muscle contraction after 1 to 4 hrs; settings: read-out: pA2 (converted)
How it was run: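 Isolated guinea pig tracheal rings equilibrated 1 h, re-tensioned to 1 g, primed with methacholine, then a cumulative methacholine curve (3 × 10^-9 to 3 × 10^-5 M). Vehicle or compound equilibrated 1 or 4 h before a second curve (3 × 10^-9 to 1 × 10^-3 M final). Isometric force as % of curve-1 maximum. pA2 calculated from vehicle and test A50 values; n = 2.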

[2] = Plasma protein binding in human; type: ADME, cell-free; settings: for fraction unbound: read-out: PPB (converted)
[3] = biological target: Muscarinic acetylcholine receptor M3 (Homo sapiens, UniProt P20309); test: Displacement of [3H]NMS from recombinant human M3 receptor expressed in CHO-K1 cells after 16 hrs by SPA method; type: cell-based
How it was run: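 Nonspecific binding defined with atropine 1 µM; eight total-binding replicates per plate. Incubated at room temperature at least 16 h to equilibrium before counting; n ≥ 2.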

[4] = Intrinsic clearance in human liver microsomes; type: ADME; settings: read-out: CLH

Muscarinic acetylcholine receptor M3 (Cavia porcellus, UniProt Q8VH26), sequence (Q8VH26 whole entry): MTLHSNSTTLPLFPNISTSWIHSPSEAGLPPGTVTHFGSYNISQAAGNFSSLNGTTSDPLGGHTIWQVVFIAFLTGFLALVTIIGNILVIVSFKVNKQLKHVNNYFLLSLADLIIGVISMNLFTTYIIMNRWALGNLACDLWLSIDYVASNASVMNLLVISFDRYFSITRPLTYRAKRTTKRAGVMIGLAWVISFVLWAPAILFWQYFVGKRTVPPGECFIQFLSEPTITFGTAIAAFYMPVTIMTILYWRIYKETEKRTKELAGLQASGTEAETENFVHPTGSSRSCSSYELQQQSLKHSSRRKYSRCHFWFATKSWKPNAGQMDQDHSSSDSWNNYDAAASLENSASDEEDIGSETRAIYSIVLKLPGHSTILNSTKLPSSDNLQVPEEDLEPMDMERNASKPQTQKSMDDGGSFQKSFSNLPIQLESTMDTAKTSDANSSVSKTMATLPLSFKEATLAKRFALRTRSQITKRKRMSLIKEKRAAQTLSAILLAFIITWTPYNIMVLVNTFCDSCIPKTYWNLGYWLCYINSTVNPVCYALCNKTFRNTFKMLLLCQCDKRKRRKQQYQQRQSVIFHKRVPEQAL
Muscarinic acetylcholine receptor M3 (Homo sapiens, UniProt P20309), sequence (P20309 whole entry): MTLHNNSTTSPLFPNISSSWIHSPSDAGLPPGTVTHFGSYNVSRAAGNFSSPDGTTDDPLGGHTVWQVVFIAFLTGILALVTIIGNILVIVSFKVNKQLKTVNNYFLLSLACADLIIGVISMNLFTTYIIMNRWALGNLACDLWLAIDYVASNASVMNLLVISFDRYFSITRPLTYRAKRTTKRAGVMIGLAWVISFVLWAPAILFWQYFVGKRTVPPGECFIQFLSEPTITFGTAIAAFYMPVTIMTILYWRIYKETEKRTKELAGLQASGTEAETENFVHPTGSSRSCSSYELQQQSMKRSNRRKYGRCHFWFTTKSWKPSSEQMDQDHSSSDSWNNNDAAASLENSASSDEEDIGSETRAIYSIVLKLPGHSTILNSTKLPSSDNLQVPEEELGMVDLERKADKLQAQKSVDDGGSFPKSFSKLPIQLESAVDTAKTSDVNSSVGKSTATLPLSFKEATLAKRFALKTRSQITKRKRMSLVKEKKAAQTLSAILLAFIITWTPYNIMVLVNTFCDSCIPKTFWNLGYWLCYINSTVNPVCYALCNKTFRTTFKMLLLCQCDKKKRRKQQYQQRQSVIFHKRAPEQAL

| SMILES | Kb [1] | fraction unbound [2] | IC50 [3] | microsomal CLint [4] | PPB [2] |
| --- | --- | --- | --- | --- | --- |
| O=C(O[C@H]1C[N+]2(CCCc3ccncc3)CCC1CC2)C1(c2cccs2)CCCCCC1 | 0.1 nM | 0.06 | 0.0501 nM | 55 µL/min/mg | – |
| Cc1ccc(CCC[N+]23CCC(CC2)[C@@H](OC(=O)C2(C4=CC=CC4)CCCCCC2)C3)c(C)n1 | – | 0.04 | 1 nM | 50 µL/min/mg | – |
| Cn1ccc(CCC[N+]23CCC(CC2)[C@@H](OC(=O)C2(C4=CC=CC4)CCCCCC2)C3)n1 | – | 0.06 | 0.501 nM | 63 µL/min/mg | – |
| O=C(C[N+]12CCC(CC1)[C@@H](OC(=O)C1(C3=CC=CC3)CCCCCC1)C2)Nc1ccccc1 | – | 0.006 | 0.251 nM | 27 µL/min/mg | – |
| O=C(C[N+]12CCC(CC1)[C@@H](OC(=O)C1(C3=CC=CC3)CCCCCC1)C2)Nc1cccc(F)c1 | 3.16 nM | 0.003 | 0.126 nM | 17 µL/min/mg | – |
| O=C(C[N+]12CCC(CC1)[C@@H](OC(=O)C1(C3=CC=CC3)CCCCCC1)C2)N1CCOCC1 | – | – | 100 nM | 15 µL/min/mg | – |
| O=C(C[N+]12CCC(CC1)[C@@H](OC(=O)C1(C3=CC=CC3)CCCCCC1)C2)Nc1cc[nH]n1 | – | 0.05 | 0.1 nM | 37 µL/min/mg | – |
| O=C(C[N+]12CCC(CC1)[C@@H](OC(=O)C1(C3=CC=CC3)CCCCCC1)C2)Nc1nncs1 | – | 0.06 | 7.94 nM | 39 µL/min/mg | – |
| O=C(C[N+]12CCC(CC1)[C@@H](OC(=O)C1(C3=CC=CC3)CCCCCC1)C2)Nc1ncns1 | – | – | 0.398 nM | 25 µL/min/mg | – |
| O=C(C[N+]12CCC(CC1)[C@@H](OC(=O)C1(C3=CC=CC3)CCCCCC1)C2)Nc1ncco1 | – | 0.15 | 12.6 nM | 66 µL/min/mg | – |
| CC(C)(C)c1cc(NC(=O)C[N+]23CCC(CC2)[C@@H](OC(=O)C2(C4=CC=CC4)CCCCCC2)C3)no1 | – | – | 10 nM | – | – |
| O=C(C[N+]12CCC(CC1)[C@H](OC(=O)C1(C3=CC=CC3)CCCCCC1)C2)Nc1ccccn1 | – | – | 31.6 nM | – | – |
| O=C(C[N+]12CCC(CC1)[C@@H](OC(=O)C1(C3=CC=CC3)CCCCCC1)C2)Nc1cccnc1 | – | 0.04 | 0.2 nM | 40 µL/min/mg | – |
| O=C(C[N+]12CCC(CC1)[C@@H](OC(=O)C1(C3=CC=CC3)CCCCCC1)C2)Nc1ccncc1 | – | 0.05 | 2.51 nM | 39 µL/min/mg | – |
| O=C(C[N+]12CCC(CC1)[C@@H](OC(=O)C1(C3=CC=CC3)CCCCCC1)C2)Nc1cncnc1 | – | – | 0.631 nM | 32 µL/min/mg | – |
| O=C(C[N+]12CCC(CC1)[C@@H](OC(=O)C1(C3=CC=CC3)CCCCCC1)C2)Nc1ccncn1 | – | 0.11 | 0.158 nM | – | – |
| O=C(C[N+]12CCC(CC1)[C@@H](OC(=O)C1(C3=CC=CC3)CCCCCC1)C2)Nc1ncccc1F | – | 0.06 | 0.251 nM | 49 µL/min/mg | – |
| Cc1ccc(NC(=O)C[N+]23CCC(CC2)[C@@H](OC(=O)C2(C4=CC=CC4)CCCCCC2)C3)nc1 | – | 0.019 | 0.501 nM | 51 µL/min/mg | – |
| O=C(C[N+]12CCC(CC1)[C@@H](OC(=O)C1(C3=CC=CC3)CCCCCC1)C2)Nc1ccc(F)cn1 | – | 0.024 | 0.631 nM | – | – |
| Cc1ccnc(NC(=O)C[N+]23CCC(CC2)[C@@H](OC(=O)C2(C4=CC=CC4)CCCCCC2)C3)c1 | – | 0.018 | 0.794 nM | 30 µL/min/mg | – |
| O=C(C[N+]12CCC(CC1)[C@@H](OC(=O)C1(C3=CC=CC3)CCCCCC1)C2)Nc1cccc(C(F)(F)F)n1 | – | 0.004 | 2.51 nM | – | – |
| O=C(C[N+]12CCC(CC1)[C@@H](OC(=O)C1(C3=CC=CC3)CCCCCC1)C2)Nc1ccc(C(F)(F)F)nc1 | – | – | 0.251 nM | 5 µL/min/mg | – |
| Cc1ccc(NC(=O)C[N+]23CCC(CC2)[C@@H](OC(=O)C2(C4=CC=CC4)CCCCCC2)C3)cn1 | – | – | 0.794 nM | – | – |

| SMILES | Kb [1] | fraction unbound [2] | IC50 [3] | microsomal CLint [4] | PPB [2] |
| --- | --- | --- | --- | --- | --- |
| Cc1nccc(NC(=O)C[N+]23CCC(CC2)[C@@H](OC(=O)C2(C4=CC=CC4)CCCCCC2)C3)n1 | – | – | 0.398 nM | – | – |
| Cc1cc(NC(=O)C[N+]23CCC(CC2)[C@@H](OC(=O)C2(C4=CC=CC4)CCCCCC2)C3)ncn1 | – | 0.2 | 1 nM | 26 µL/min/mg | – |
| Cc1ccc(NC(=O)C[N+]23CCC(CC2)[C@@H](OC(=O)C2(C4=CC=CC4)CCCCCC2)C3)nn1 | – | 0.1 | 0.794 nM | 16 µL/min/mg | – |
| O=C(C[N+]12CCC(CC1)[C@@H](OC(=O)C1(C3=CC=CC3)CCCCCC1)C2)Nc1ccc(C(F)(F)F)nn1 | – | – | 2.51 nM | – | – |
| Cc1cnc(NC(=O)C[N+]23CCC(CC2)[C@@H](OC(=O)C2(C4=CC=CC4)CCCCCC2)C3)cn1 | – | 0.04 | 0.794 nM | 27 µL/min/mg | – |
| Cc1cncc(NC(=O)C[N+]23CCC(CC2)[C@@H](OC(=O)C2(C4=CC=CC4)CCCCCC2)C3)n1 | – | – | 0.631 nM | 27 µL/min/mg | – |
| O=C(C[N+]12CCC(CC1)[C@@H](OC(=O)C1(C3=CC=CC3)CCCCCC1)C2)Nc1cncc(Cl)n1 | 0.501 nM | 0.015 | 0.1 nM | 51 µL/min/mg | – |
| O=C(C[N+]12CCC(CC1)[C@@H](OC(=O)C1(C3=CC=CC3)CCCCCC1)C2)NCCNC(=O)c1cnccn1 | – | – | 3.16 nM | 74 µL/min/mg | – |
| O=C(C[N+]12CCC(CC1)[C@@H](OC(=O)C1(C3=CC=CC3)CCCCCC1)C2)NCCCNC(=O)c1ccccn1 | – | 0.026 | 6.31 nM | 101 µL/min/mg | – |
| O=C(O[C@H]1C[N+]2(Cc3ccn(-c4ccccc4)n3)CCC1CC2)C1(C2=CC=CC2)CCCCCC1 | – | – | 0.398 nM | 103 µL/min/mg | – |
| O=C(O[C@H]1C[N+]2(Cc3csc(-c4ccccc4)n3)CCC1CC2)C1(C2=CC=CC2)CCCCCC1 | – | – | 25.1 nM | 133 µL/min/mg | – |
| C[N+]1(C)CCC(OC(=O)C2(c3ccccc3)CCCCCC2)CC1 | – | 0.27 | 0.251 nM | 20 µL/min/mg | – |
| C[N+]12CCC(CC1)[C@@H](OC(=O)C1(C3=CC=CC3)CCCCCC1)C2 | – | 0.27 | 2.51 nM | 34 µL/min/mg | – |
| O=C(O[C@H]1C[N+]2(Cc3ccccc3)CCC1CC2)C1(C2=CC=CC2)CCCCCC1 | – | – | 39.8 nM | 68 µL/min/mg | – |
| O=C(O[C@H]1C[N+]2(Cc3ccc(F)c(F)c3)CCC1CC2)C1(C2=CC=CC2)CCCCCC1 | – | – | 39.8 nM | 55 µL/min/mg | – |
| COc1cccc(C[N+]23CCC(CC2)[C@@H](OC(=O)C2(C4=CC=CC4)CCCCCC2)C3)c1 | – | – | 3.16 nM | – | – |
| O=C(O[C@H]1C[N+]2(CCc3ccccc3)CCC1CC2)C1(C2=CC=CC2)CCCCCC1 | 0.316 nM | 0.007 | 0.0794 nM | 105 µL/min/mg | – |
| Cc1ccc(CC[N+]23CCC(CC2)[C@@H](OC(=O)C2(C4=CC=CC4)CCCCCC2)C3)s1 | 0.316 nM | 0.01 | 0.0631 nM | 130 µL/min/mg | – |
| O=C(O[C@H]1C[N+]2(CCc3cccc(Cl)c3)CCC1CC2)C1(C2=CC=CC2)CCCCCC1 | 0.251 nM | 0.005 | < 0.0398 nM | 72 µL/min/mg | – |
| N#Cc1ccc(CC[N+]23CCC(CC2)[C@@H](OC(=O)C2(C4=CC=CC4)CCCCCC2)C3)cc1 | – | – | 3.16 nM | 49 µL/min/mg | – |
| O=C(O[C@H]1C[N+]2(CCOc3ccccc3)CCC1CC2)C1(C2=CC=CC2)CCCCCC1 | 0.398 nM | 0.04 | 0.158 nM | 106 µL/min/mg | – |
| O=C(O[C@H]1C[N+]2(CCOCc3ccccc3)CCC1CC2)C1(C2=CC=CC2)CCCCCC1 | 3.98 nM | 0.03 | 0.126 nM | 120 µL/min/mg | – |
| O=C(O[C@H]1C[N+]2(CCCOc3ccccc3)CCC1CC2)C(O)(c1cccs1)c1cccs1.[Br-] [ACLIDINIUM BROMIDE] | – | – | – | > 145 µL/min/mg | ND(Unstable) |
